System: Fibroblast
Assay: Multiplex assay against human fibroblast
Assay type: toxicity, cell-based
Summary of the method: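 Live cells were stained at seeding with Hoechst33342, BioTracker Green Microtubule Cytoskeleton Dye, MitoTracker Red and Annexin V Alexa Fluor 680, then imaged on a CQ1 microscope at 37°C and 5% CO2 after compound addition. CellPathfinder machine-learning gating split cells into Hoechst high-intensity objects or normal cells. Normal cells were split into healthy, pyknosed or fragmented nuclei, and pyknosed cells into mitotic or apoptotic. Tubulin, mitochondrial-mass and membrane-permeability phenotypes are per cents of healthy-nucleus cells.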

[1] = 12 h, 1 µM, compound concentration 1 uM, replicate 1
[2] = 12 h, 1 µM, compound concentration 1 uM, replicate 2
[3] = 12 h, 10 µM, compound concentration 10 uM, replicate 1
[4] = 12 h, 10 µM, compound concentration 10 uM, replicate 2
[5] = 24 h, 1 µM, compound concentration 1 uM, replicate 1
[6] = 24 h, 1 µM, compound concentration 1 uM, replicate 2
[7] = 24 h, 10 µM, compound concentration 10 uM, replicate 1
[8] = 24 h, 10 µM, compound concentration 10 uM, replicate 2
[9] = 48 h, 1 µM, compound concentration 1 uM, replicate 1
[10] = 48 h, 1 µM, compound concentration 1 uM, replicate 2
[11] = 48 h, 10 µM, compound concentration 10 uM, replicate 1
[12] = 48 h, 10 µM, compound concentration 10 uM, replicate 2

O=S(=O)(c1ccccc1)c1cnc2c(N3CCNCC3)cccc2c1 [INTEPIRDINE]
Population Apoptotic (%) [1]: 50% | Population Fragmented Nuclei (%) [1]: 23% | Population Healthy Nuclei (%) [1]: 67% | Population Hoechst High Intensity Objects (%) [1]: 3% | Population Membrane Permeable-Phenotype (%) [1]: 0% | Population Mitochondria Different-Phenotype (%) [1]: 2% | Population Mitotic Cells (%) [1]: 50% | Population Normal (%) [1]: 96% | Population Pyknosed Nuclei (%) [1]: 9% | Population Tubulin-Different-Phenotype (%) [1]: 26% | Total Cell Count [1]: 212 | Population Apoptotic (%) [2]: 34% | Population Fragmented Nuclei (%) [2]: 28% | Population Healthy Nuclei (%) [2]: 47% | Population Hoechst High Intensity Objects (%) [2]: 4% | Population Membrane Permeable-Phenotype (%) [2]: 7% | Population Mitochondria Different-Phenotype (%) [2]: 7% | Population Mitotic Cells (%) [2]: 65% | Population Normal (%) [2]: 95% | Population Pyknosed Nuclei (%) [2]: 24% | Population Tubulin-Different-Phenotype (%) [2]: 61% | Total Cell Count [2]: 148 | Population Apoptotic (%) [3]: 75% | Population Fragmented Nuclei (%) [3]: 22% | Population Healthy Nuclei (%) [3]: 62% | Population Hoechst High Intensity Objects (%) [3]: 1% | Population Membrane Permeable-Phenotype (%) [3]: 1% | Population Mitochondria Different-Phenotype (%) [3]: 8% | Population Mitotic Cells (%) [3]: 25% | Population Normal (%) [3]: 98% | Population Pyknosed Nuclei (%) [3]: 14% | Population Tubulin-Different-Phenotype (%) [3]: 44% | Total Cell Count [3]: 138 | Population Apoptotic (%) [4]: 61% | Population Fragmented Nuclei (%) [4]: 43% | Population Healthy Nuclei (%) [4]: 40% | Population Hoechst High Intensity Objects (%) [4]: 6% | Population Membrane Permeable-Phenotype (%) [4]: 5% | Population Mitochondria Different-Phenotype (%) [4]: 13% | Population Mitotic Cells (%) [4]: 38% | Population Normal (%) [4]: 93% | Population Pyknosed Nuclei (%) [4]: 16% | Population Tubulin-Different-Phenotype (%) [4]: 68% | Total Cell Count [4]: 136 | Population Apoptotic (%) [5]: 54% | Population Fragmented Nuclei (%) [5]: 16% | Population Healthy Nuclei (%) [5]: 72% | Population Hoechst High Intensity Objects (%) [5]: 5% | Population Membrane Permeable-Phenotype (%) [5]: 2% | Population Mitochondria Different-Phenotype (%) [5]: 4% | Population Mitotic Cells (%) [5]: 45% | Population Normal (%) [5]: 94% | Population Pyknosed Nuclei (%) [5]: 10% | Population Tubulin-Different-Phenotype (%) [5]: 28% | Total Cell Count [5]: 212 | Population Apoptotic (%) [6]: 41% | Population Fragmented Nuclei (%) [6]: 32% | Population Healthy Nuclei (%) [6]: 44% | Population Hoechst High Intensity Objects (%) [6]: 0% | Population Membrane Permeable-Phenotype (%) [6]: 1% | Population Mitotic Cells (%) [6]: 58% | Population Normal (%) [6]: 99% | Population Pyknosed Nuclei (%) [6]: 24% | Population Tubulin-Different-Phenotype (%) [6]: 59% | Total Cell Count [6]: 151 | Population Apoptotic (%) [7]: 40% | Population Fragmented Nuclei (%) [7]: 28% | Population Healthy Nuclei (%) [7]: 65% | Population Hoechst High Intensity Objects (%) [7]: 1% | Population Membrane Permeable-Phenotype (%) [7]: 0% | Population Mitochondria Different-Phenotype (%) [7]: 7% | Population Mitotic Cells (%) [7]: 60% | Population Normal (%) [7]: 98% | Population Pyknosed Nuclei (%) [7]: 6% | Population Tubulin-Different-Phenotype (%) [7]: 50% | Total Cell Count [7]: 152 | Population Apoptotic (%) [8]: 91% | Population Fragmented Nuclei (%) [8]: 39% | Population Healthy Nuclei (%) [8]: 50% | Population Hoechst High Intensity Objects (%) [8]: 4% | Population Membrane Permeable-Phenotype (%) [8]: 3% | Population Mitochondria Different-Phenotype (%) [8]: 15% | Population Mitotic Cells (%) [8]: 8% | Population Normal (%) [8]: 95% | Population Pyknosed Nuclei (%) [8]: 10% | Population Tubulin-Different-Phenotype (%) [8]: 67% | Total Cell Count [8]: 123 | Population Apoptotic (%) [9]: 66% | Population Fragmented Nuclei (%) [9]: 22% | Population Healthy Nuclei (%) [9]: 69% | Population Hoechst High Intensity Objects (%) [9]: 5% | Population Membrane Permeable-Phenotype (%) [9]: 0% | Population Mitochondria Different-Phenotype (%) [9]: 2% | Population Mitotic Cells (%) [9]: 33% | Population Normal (%) [9]: 94% | Population Pyknosed Nuclei (%) [9]: 7% | Population Tubulin-Different-Phenotype (%) [9]: 34% | Total Cell Count [9]: 213 | Population Apoptotic (%) [10]: 52% | Population Fragmented Nuclei (%) [10]: 39% | Population Healthy Nuclei (%) [10]: 45% | Population Hoechst High Intensity Objects (%) [10]: 3% | Population Membrane Permeable-Phenotype (%) [10]: 1% | Population Mitotic Cells (%) [10]: 48% | Population Normal (%) [10]: 96% | Population Pyknosed Nuclei (%) [10]: 15% | Population Tubulin-Different-Phenotype (%) [10]: 54% | Total Cell Count [10]: 170 | Population Apoptotic (%) [11]: 63% | Population Fragmented Nuclei (%) [11]: 23% | Population Healthy Nuclei (%) [11]: 67% | Population Hoechst High Intensity Objects (%) [11]: 3% | Population Membrane Permeable-Phenotype (%) [11]: 1% | Population Mitochondria Different-Phenotype (%) [11]: 15% | Population Mitotic Cells (%) [11]: 36% | Population Normal (%) [11]: 96% | Population Pyknosed Nuclei (%) [11]: 8% | Population Tubulin-Different-Phenotype (%) [11]: 47% | Total Cell Count [11]: 139 | Population Apoptotic (%) [12]: 40% | Population Fragmented Nuclei (%) [12]: 48% | Population Healthy Nuclei (%) [12]: 38% | Population Hoechst High Intensity Objects (%) [12]: 6% | Population Membrane Permeable-Phenotype (%) [12]: 6% | Population Mitochondria Different-Phenotype (%) [12]: 6% | Population Mitotic Cells (%) [12]: 60% | Population Normal (%) [12]: 93% | Population Pyknosed Nuclei (%) [12]: 12% | Population Tubulin-Different-Phenotype (%) [12]: 57% | Total Cell Count [12]: 125
